Tests used:
Details in all cases: stereoisomer not certain
OR13H1 (Homo sapiens) = target: T1, OR13H1 (Homo sapiens) (UniProt Q8NG92)
T1 sequence (whole entry): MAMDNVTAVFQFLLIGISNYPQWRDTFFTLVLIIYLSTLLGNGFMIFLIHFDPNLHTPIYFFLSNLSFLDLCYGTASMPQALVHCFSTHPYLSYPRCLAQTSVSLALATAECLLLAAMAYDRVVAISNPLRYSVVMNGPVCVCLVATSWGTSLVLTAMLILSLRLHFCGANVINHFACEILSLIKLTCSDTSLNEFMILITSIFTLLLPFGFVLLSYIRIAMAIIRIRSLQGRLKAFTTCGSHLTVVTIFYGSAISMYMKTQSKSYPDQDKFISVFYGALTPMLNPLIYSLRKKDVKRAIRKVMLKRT
Method in brief: (§1)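 Transient luciferase assays in mammalian cell lines were common, though methods varied by source. The values come from published papers and their supplementary material, with extra details from the original authors when needed. Responsive refers to a measured signal the original authors judged statistically different from baseline, and non-responsive (inactive) to the remainder.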

OR13J1 (Homo sapiens) = target: T2, OR13J1 (Homo sapiens) (UniProt Q8NGT2)
T2 sequence (whole entry): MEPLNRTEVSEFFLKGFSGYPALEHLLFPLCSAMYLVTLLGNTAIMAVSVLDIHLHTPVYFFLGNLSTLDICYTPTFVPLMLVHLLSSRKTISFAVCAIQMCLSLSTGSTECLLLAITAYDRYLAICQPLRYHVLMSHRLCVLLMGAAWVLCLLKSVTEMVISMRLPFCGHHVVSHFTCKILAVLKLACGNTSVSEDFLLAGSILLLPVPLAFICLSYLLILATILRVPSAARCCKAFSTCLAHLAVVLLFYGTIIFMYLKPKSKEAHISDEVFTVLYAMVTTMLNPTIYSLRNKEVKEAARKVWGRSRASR
Method in brief: as §1

OR14A16 (Homo sapiens) = target: T3, OR14A16 (Homo sapiens) (UniProt Q8NHC5)
T3 sequence (whole entry): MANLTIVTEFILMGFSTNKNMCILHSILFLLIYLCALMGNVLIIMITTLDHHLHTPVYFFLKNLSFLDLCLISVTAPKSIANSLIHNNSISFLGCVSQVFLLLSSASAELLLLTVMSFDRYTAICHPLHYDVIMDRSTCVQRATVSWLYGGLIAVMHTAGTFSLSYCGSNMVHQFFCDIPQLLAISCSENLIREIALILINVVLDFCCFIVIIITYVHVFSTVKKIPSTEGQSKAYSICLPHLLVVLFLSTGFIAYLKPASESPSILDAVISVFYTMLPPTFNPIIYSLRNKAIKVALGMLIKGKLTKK
Method in brief: as §1

OR14A2 (Homo sapiens) = target: T4, OR14A2 (Homo sapiens) (UniProt Q96R54)
T4 sequence (whole entry): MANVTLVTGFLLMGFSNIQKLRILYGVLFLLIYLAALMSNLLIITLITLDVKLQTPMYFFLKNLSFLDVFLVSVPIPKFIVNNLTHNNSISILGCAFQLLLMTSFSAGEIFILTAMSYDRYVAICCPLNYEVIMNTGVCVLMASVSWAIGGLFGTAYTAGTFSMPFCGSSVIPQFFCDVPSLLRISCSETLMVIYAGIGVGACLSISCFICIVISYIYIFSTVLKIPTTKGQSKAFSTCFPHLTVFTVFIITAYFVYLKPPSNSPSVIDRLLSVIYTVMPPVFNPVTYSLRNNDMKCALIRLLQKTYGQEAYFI
Method in brief: as §1

OR14C36 (Homo sapiens) = target: T5, OR14C36 (Homo sapiens) (UniProt Q8NHC7)
T5 sequence (whole entry): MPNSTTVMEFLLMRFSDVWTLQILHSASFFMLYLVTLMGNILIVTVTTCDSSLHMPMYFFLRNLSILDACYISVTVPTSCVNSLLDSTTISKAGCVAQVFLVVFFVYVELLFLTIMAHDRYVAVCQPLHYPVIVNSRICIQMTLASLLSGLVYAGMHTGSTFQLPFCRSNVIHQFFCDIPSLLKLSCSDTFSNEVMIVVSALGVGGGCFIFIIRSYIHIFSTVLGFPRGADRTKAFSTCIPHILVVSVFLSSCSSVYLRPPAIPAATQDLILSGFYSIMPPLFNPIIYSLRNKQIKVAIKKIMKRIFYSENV
Method in brief: as §1

OR14I1 (Homo sapiens) = target: T6, OR14I1 (Homo sapiens) (UniProt A6ND48)
T6 sequence (whole entry): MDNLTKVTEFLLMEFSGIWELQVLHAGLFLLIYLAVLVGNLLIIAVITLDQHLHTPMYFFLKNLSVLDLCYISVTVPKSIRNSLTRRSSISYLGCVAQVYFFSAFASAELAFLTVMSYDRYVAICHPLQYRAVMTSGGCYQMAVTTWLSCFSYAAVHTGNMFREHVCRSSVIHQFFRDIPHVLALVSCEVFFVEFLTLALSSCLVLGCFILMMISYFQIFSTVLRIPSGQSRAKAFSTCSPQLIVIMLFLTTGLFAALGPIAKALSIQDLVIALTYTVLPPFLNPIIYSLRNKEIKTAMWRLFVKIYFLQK
Method in brief: as §1

OR14J1 (Homo sapiens) = target: T7, OR14J1 (Homo sapiens) (UniProt Q9UGF5)
T7 sequence (whole entry): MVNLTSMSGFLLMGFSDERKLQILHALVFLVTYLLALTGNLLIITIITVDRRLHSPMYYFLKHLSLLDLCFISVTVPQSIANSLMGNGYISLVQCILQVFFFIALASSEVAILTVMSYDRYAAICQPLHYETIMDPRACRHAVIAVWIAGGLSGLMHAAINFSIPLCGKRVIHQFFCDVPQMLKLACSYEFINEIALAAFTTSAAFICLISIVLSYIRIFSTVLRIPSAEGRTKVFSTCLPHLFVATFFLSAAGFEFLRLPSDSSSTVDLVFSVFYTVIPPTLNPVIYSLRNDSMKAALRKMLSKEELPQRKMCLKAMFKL
Method in brief: as §1

OR14K1 (Homo sapiens) = target: T8, OR14K1 (Homo sapiens) (UniProt Q8NGZ2)
T8 sequence (whole entry): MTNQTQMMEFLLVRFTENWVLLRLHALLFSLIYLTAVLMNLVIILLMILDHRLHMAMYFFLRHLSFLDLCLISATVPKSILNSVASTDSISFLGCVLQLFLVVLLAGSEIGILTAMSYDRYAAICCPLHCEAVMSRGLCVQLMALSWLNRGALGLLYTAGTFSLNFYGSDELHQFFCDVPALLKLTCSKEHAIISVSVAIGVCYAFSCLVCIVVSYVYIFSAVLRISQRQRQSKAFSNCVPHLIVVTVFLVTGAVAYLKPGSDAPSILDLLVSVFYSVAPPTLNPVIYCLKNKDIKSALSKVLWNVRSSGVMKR
Method in brief: as §1

OR1A1 (Homo sapiens) = target: T9, OR1A1 (Homo sapiens) (UniProt Q9P1Q5)
T9 sequence (whole entry): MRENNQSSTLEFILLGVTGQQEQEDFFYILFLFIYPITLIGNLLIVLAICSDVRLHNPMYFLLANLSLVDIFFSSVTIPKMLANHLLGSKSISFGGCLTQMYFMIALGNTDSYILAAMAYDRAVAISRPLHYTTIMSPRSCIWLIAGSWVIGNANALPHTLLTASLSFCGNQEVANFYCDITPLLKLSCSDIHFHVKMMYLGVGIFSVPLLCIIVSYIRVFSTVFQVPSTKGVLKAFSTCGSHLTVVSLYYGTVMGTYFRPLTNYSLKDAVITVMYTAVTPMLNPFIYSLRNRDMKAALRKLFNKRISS
Method in brief: as §1

Measured: odorant receptor agonist call;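 also: active if original authors judged signal statistically different from baseline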

CCCCCC(S)C(C)CO (centres undefined)
inactive: OR13H1 (Homo sapiens) | OR13J1 (Homo sapiens) | OR14A16 (Homo sapiens) | OR14A2 (Homo sapiens) | OR14C36 (Homo sapiens) | OR14I1 (Homo sapiens) | OR14J1 (Homo sapiens) | OR14K1 (Homo sapiens) | OR1A1 (Homo sapiens)

From the M2OR odorant receptor database
